17 compounds from ChEMBL document CHEMBL3351372, “Structure-Based Drug Design of Novel Potent and Selective Tetrahydropyrazolo[1,5-a]pyrazines as ATR Inhibitors” (ACS Med Chem Lett, 2015) can be followed below.

The target in one data set is Cytochrome P450 3A4 (Homo sapiens, UniProt P08684). The data set can be described thus: Time dependent inhibition of CYP3A4 in human liver microsomes using midazolam as substrate assessed as ratio of Kinact to Ki preincubated for 0 to 30 mins followed by NADPH addition in phosphate buffer at 50 uM. The format is ADME. The essentials: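 Compound was preincubated with human liver microsomes (0.5 mg/mL) in 100 mM phosphate buffer with 1 mM NADPH for 0, 5, 15 and 30 min, testing 50 μM plus serial dilutions. The mix was diluted 20-fold and incubated with 20 μM midazolam to measure residual CYP3A4 activity. Activity versus preincubation time gave the kinetic TDI parameters.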

In data set [1] the target is Serine/threonine-protein kinase ATR (Homo sapiens, UniProt Q13535). Nature of the data set: Inhibition of ATR (unknown origin) using Avi-tagged protein substrate by alphascreen assay.
The target of data set [2] is Phosphatidylinositol 4,5-bisphosphate 3-kinase catalytic subunit alpha isoform (Homo sapiens, UniProt P42336). Nature of the data set: Inhibition of PI3Kalpha (unknown origin).
Data set [3] can be described thus: Inhibition of CHK1 in HeLa S3 cells assessed as inhibition of phosphorylation at ser345 by AlphaScreen SureFire CHK1 (p-Ser345) assay.
Data set [4] in a line: Solubility of the compound in PBS buffer at pH 7 by miniaturized shake flask equilibrium solubility assay.
Data set [5] addresses DNA-dependent protein kinase catalytic subunit (Homo sapiens, UniProt P78527).
Data set [6] deals with Serine/threonine-protein kinase mTOR (Homo sapiens, UniProt P42345). The data set can be described thus: Inhibition of mTOR (unknown origin) by alphascreen SureFire p70 S6K (p-Thr389) assay. In short, it runs like this: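 They were treated with compound for 1 h under the same conditions. The read-out was p70 S6K phospho-Thr389.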
Data set [7] addresses Serine-protein kinase ATM (Homo sapiens, UniProt Q13315). The data set can be described thus: Inhibition of ATM (unknown origin) using p53-Q10-K17 peptide substrate by alphascreen assay.
The nature of data set [8]: Apparent permeability across apical to basolateral side in human Caco2 cells at pH 7.4. As to conditions: Caco-2, pH 7.4; call rule not given here.
The nature of data set [9]: Apparent permeability across basolateral to apical side in human Caco2 cells at pH 7.4. As to conditions: Caco-2, pH 7.4.
The nature of data set [10]: Octanol-water distribution coefficient, log D of the compound with pH 7.4 PBS buffer.
Data set [11] can be described thus: Oral bioavailability in rat at 2.5 mg/kg. The format is ADME, organism-based. As to conditions: in vivo.
Data set [12] can be described thus: Volume of distribution at steady state in rat at 2.5 mg/kg. The format is ADME, organism-based. The arrangement: dose 2.5 mg/kg. As to conditions: in vivo, read-out: Vdss.
Data set [13] concerns the target Voltage-gated inwardly rectifying potassium channel KCNH2 (Homo sapiens, UniProt Q12809). Nature of the data set: Inhibition of human ERG by automated whole cell electrophysiology.
The nature of data set [14]: Clearance in rat at 2.5 mg/kg. The format is ADME, organism-based. The arrangement: dose 2.5 mg/kg. As to conditions: in vivo.
Data set [15] in a line: Half life in rat at 2.5 mg/kg. On the set-up: dose 2.5 mg/kg. The data set is classed as ADME, organism-based. As to conditions: in vivo.
The next data set has as its system Liver microsome. The data set can be described thus: Metabolic stability in human liver microsomes assessed as level of GSH adduct after 60 mins at 10 uM by GSH trapping assay. As to conditions: 1 h.

Converted amounts (≈) assume the structure as drawn.

Sequence of Serine-protein kinase ATM (Q13315 whole entry): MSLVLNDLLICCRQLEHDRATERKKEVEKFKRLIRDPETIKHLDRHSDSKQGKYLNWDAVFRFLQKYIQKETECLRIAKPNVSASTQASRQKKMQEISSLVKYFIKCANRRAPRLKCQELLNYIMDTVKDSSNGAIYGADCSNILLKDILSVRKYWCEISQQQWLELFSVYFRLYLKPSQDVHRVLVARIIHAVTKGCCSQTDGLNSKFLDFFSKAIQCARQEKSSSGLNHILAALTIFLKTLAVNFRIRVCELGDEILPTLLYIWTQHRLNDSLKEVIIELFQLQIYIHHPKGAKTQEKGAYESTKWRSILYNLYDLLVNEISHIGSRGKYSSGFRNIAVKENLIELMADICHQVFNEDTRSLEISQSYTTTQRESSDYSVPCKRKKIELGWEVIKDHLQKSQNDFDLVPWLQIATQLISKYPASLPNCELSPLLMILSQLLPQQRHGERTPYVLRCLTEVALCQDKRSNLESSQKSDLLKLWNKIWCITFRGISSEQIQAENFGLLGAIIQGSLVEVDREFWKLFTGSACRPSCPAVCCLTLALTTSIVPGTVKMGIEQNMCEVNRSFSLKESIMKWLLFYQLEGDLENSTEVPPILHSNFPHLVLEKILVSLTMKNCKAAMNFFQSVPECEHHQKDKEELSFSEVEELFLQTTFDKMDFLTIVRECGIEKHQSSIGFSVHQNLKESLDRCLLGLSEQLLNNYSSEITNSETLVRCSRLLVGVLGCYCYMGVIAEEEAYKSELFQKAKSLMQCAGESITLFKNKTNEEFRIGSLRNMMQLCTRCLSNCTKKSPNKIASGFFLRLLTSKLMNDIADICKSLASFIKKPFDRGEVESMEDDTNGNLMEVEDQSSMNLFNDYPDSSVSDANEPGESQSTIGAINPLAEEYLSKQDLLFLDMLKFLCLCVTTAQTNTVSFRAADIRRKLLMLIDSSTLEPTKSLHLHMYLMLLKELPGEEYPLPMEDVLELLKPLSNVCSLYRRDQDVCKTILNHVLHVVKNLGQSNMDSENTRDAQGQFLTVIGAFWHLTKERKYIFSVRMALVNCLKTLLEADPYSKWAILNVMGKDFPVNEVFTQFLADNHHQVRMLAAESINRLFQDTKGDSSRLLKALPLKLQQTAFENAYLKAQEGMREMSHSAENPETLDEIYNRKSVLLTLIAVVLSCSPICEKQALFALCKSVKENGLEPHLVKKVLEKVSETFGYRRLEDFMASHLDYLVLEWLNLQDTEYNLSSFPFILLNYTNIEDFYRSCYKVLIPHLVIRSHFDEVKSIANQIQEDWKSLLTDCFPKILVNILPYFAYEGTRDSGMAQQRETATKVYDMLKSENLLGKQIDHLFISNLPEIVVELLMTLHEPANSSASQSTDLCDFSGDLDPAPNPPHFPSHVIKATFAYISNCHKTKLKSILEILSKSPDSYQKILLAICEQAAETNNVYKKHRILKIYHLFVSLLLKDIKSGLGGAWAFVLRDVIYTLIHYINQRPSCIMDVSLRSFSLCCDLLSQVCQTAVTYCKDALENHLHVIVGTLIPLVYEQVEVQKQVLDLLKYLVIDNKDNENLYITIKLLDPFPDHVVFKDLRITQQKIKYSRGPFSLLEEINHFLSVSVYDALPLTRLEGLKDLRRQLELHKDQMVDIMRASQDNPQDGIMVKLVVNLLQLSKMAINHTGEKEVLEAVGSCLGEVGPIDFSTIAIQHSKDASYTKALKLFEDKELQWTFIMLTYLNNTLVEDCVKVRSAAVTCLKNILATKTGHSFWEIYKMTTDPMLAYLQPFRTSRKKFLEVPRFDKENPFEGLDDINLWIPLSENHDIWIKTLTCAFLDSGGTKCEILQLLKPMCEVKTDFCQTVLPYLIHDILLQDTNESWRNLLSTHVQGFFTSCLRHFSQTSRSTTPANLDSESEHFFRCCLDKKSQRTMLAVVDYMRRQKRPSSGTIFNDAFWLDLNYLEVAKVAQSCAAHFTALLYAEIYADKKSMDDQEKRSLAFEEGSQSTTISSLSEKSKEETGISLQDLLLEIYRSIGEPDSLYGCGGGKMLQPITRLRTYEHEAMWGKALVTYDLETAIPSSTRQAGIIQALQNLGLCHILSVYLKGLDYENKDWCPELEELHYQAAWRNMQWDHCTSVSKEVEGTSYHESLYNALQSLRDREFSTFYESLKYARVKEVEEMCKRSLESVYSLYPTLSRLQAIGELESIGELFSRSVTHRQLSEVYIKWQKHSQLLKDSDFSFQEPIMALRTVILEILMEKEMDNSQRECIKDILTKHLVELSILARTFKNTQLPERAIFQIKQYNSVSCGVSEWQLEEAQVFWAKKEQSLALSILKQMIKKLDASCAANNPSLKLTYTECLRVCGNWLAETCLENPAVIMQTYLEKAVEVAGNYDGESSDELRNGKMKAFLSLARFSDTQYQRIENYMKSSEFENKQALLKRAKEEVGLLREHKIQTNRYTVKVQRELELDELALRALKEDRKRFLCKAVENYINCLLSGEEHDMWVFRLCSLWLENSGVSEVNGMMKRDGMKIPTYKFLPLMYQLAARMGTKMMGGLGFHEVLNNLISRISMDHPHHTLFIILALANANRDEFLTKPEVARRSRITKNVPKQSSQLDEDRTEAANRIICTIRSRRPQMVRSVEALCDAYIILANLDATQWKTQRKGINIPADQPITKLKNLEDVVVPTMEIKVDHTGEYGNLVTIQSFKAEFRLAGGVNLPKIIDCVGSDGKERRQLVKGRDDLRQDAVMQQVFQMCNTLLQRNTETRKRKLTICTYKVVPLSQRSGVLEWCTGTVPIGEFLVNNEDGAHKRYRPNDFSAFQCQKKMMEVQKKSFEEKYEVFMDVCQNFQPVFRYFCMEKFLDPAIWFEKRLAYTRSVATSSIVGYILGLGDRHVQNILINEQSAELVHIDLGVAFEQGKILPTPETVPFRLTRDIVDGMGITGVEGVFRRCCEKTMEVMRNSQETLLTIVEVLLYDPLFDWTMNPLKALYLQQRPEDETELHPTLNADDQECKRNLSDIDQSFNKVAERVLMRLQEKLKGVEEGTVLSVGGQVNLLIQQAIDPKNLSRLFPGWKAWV
Sequence of Cytochrome P450 3A4 (P08684 whole entry): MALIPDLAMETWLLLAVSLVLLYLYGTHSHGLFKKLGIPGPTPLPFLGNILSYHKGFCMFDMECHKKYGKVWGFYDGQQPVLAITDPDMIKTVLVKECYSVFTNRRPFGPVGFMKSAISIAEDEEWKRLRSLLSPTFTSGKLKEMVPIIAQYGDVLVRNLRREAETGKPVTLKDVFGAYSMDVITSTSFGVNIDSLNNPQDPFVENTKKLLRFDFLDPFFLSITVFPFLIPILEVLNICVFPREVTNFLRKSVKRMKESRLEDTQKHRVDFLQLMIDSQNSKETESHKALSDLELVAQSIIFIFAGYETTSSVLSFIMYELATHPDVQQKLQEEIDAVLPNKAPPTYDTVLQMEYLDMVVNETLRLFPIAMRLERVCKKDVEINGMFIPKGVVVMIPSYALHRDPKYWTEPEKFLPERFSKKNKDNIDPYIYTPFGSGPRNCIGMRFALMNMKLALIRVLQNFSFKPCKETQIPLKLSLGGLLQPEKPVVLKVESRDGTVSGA
Sequence of Phosphatidylinositol 4,5-bisphosphate 3-kinase catalytic subunit alpha isoform (P42336 whole entry, canonical isoform): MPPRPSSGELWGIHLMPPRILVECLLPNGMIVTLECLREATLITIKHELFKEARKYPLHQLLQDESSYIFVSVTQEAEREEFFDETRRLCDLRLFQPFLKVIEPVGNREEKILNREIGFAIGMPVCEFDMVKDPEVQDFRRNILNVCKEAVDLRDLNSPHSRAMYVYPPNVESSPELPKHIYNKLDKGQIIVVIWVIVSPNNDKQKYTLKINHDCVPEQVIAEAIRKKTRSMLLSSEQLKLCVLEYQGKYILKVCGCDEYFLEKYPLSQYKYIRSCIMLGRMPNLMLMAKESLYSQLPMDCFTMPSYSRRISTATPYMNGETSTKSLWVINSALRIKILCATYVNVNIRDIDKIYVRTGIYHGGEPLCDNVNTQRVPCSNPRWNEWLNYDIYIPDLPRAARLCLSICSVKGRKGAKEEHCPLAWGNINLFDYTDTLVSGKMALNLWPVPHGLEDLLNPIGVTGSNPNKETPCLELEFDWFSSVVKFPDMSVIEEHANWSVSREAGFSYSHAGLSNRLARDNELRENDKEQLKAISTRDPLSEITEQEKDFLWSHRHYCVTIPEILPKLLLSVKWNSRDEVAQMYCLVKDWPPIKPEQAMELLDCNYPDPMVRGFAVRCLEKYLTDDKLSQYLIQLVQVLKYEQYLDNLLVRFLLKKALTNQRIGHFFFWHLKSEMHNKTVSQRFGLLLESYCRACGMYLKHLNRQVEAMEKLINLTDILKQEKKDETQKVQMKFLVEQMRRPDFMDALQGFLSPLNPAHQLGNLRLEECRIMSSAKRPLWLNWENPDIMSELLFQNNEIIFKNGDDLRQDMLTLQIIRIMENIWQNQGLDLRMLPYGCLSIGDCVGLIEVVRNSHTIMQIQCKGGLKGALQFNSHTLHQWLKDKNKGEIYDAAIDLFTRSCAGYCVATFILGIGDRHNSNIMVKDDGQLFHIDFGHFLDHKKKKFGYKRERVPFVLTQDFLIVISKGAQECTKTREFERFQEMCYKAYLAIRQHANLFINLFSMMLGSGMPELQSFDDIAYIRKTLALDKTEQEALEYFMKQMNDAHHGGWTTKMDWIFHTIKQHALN

With `C[C@@H]1Cn2ncc(C3CCN(S(C)(=O)=O)CC3)c2CN1c1ccnc2[nH]cnc12`, the “inhibition (INH)” value on Cytochrome P450 3A4 is given as “Active”. In data set [1], this compound gave an IC50 of 2 nM.
As to `COc1ccc(-c2ccc3ncc(-c4ccc(C(N)=O)cc4)n3n2)cc1OC`, the 50% inhibitory concentration (IC50) in [2] came to 9 nM; in data set [1], 26 nM.
On to `CN(C)S(=O)(=O)c1ccc(-c2cnc3ccc(-c4ccnc5[nH]ccc45)nn23)cc1`, for which the IC50 in data set [2] came out at 40 nM; in data set [3], 44 nM; in data set [1], 0.5 nM.
`CN(C)S(=O)(=O)c1ccc(-c2cnn3c2CN(c2ccnc4[nH]ccc24)CC3)cc1`: the results for the IC50 in data set [2] and in data set [1] were 1100 nM and 1 nM, respectively. Further, the solubility (thermodynamic) in data set [4] came out at 3 µM (≈ 1.27 µg/mL).
In the case of `C[C@@H]1Cn2ncc(-c3ccc(S(=O)(=O)N(C)C)cc3)c2CN1c1ccnc2[nH]ccc12`, the results for the IC50 in data set [2], in data set [3] and in data set [1] were greater than 10000 nM, 123 nM and 0.5 nM, respectively. In [4], the thermodynamic solubility stood at 188 µM (≈ 82.1 µg/mL).
`C[C@@H]1Cn2ncc(-c3ccc(S(C)(=O)=O)cc3)c2CN1c1ccnc2[nH]ccc12`: the IC50 stood at 140 nM in data set [5], 0.3 nM in data set [1], 1100 nM in data set [6] and 0.13 µM in data set [7].
On to `C[C@@H]1Cn2ncc(C3CCN(S(C)(=O)=O)CC3)c2CN1c1ccnc2[nH]ccc12`, for which the IC50 was 6500 nM in [5], 1 nM in [1], greater than 2300 nM in data set [6] and 14 µM in data set [7]. Moreover, the apical-to-basolateral permeability (Papp A→B) in data set [8] turned out to be 10 ×10⁻⁶ cm/s. In data set [4], this compound registered a solubility (thermodynamic) of 965 µM (≈ 400 µg/mL). For the same compound, the Papp B→A in data set [9] is 44 ×10⁻⁶ cm/s. For the same compound, the logD in [10] was determined as 2.4.
In data set [11], `C[C@@H]1Cn2ncc(C3CCN(S(C)(=O)=O)CC3)c2CN1c1cc(Cl)nc2[nH]ccc12` had a bioavailability of 64%. Besides, the IC50 in [5] is 1600 nM; in data set [1], 0.4 nM; in [6], 4400 nM; in [13] it was 12.5 µM; in data set [7], 4.3 µM. Also, the apparent permeability from apical to basolateral (Papp A→B) in data set [8] stood at 18 ×10⁻⁶ cm/s. The compound also showed a thermodynamic solubility in data set [4] of 37 µM (≈ 16.6 µg/mL). For the same compound, the Papp B→A in data set [9] amounted to 30 ×10⁻⁶ cm/s. Moreover, in data set [12], the Vd was determined as 3.3 L/kg. This compound also gave a logD in data set [10] of 3.4. The same compound came in with a clearance in data set [14] of 57 mL/min/kg. In [15], the half-life is 51.6 min.
On to `C[C@@H]1Cn2ncc(C3CCN(S(C)(=O)=O)CC3)c2CN1c1ccnc2[nH]ncc12`, for which the “inhibition (INH)” value at Cytochrome P450 3A4 is given as “Not Active”. The compound further registered an IC50 in data set [1] of 29 nM.
The matching figures for `C[C@@H]1Cn2ncc(C3CCN(S(C)(=O)=O)CC3)c2CN1c1ccnc(N)c1`: “Active” and 440 nM.
As to `CC1(C)Cn2ncc(C3CCN(S(C)(=O)=O)CC3)c2CN1c1cc(Cl)nc2[nH]ccc12`, at Cytochrome P450 3A4, the Ratio was 0.023 µL/min/pmol. Besides, the IC50 in data set [1] turned out to be 6200 nM.
Take `C[C@@H]1[C@@H](C)n2ncc(C3CCN(S(C)(=O)=O)CC3)c2CN1c1ccnc2[nH]ccc12`: the Ratio at Cytochrome P450 3A4 was 0.004 µL/min/pmol. In [1], this compound registered an IC50 of 2100 nM.
In the same order, the values of `C[C@@H]1Cc2ncn(C3CCN(S(C)(=O)=O)CC3)c2CN1c1ccnc2[nH]ccc12` are 0.001 µL/min/pmol and 41 nM.
As for `C[C@@H]1Cn2ncc(C3CCN(S(C)(=O)=O)CC3)c2C(=O)N1c1ccnc2[nH]ccc12`, the TDI entry on Cytochrome P450 3A4 is reported as “Not Active”. The compound also displayed an IC50 in data set [1] of 64 nM.
As to `[2H][C@@]1(C)Cn2ncc(C3CCN(S(C)(=O)=O)CC3)c2CN1c1cc(Cl)nc2[nH]ccc12`, in the data set with Liver microsome, the Stability result is listed as “Stable”.
`[2H]C1([2H])c2c(C3CCN(S(C)(=O)=O)CC3)cnn2C[C@@H](C)N1c1cc(Cl)nc2[nH]ccc12`: the Stability result in the data set with Liver microsome is “Unstable”.
The same measure, in the same setting: the value for `[2H]C1([2H])c2c(C3CCN(S(C)(=O)=O)CC3)cnn2C[C@@]([2H])(C)N1c1cc(Cl)nc2[nH]ccc12` was “Unstable”.
